Experiments:
HL-60 = assay: Cytotoxicity against human HL60 cells after 72 hrs by MTT assay; type: functional, cell-based; conditions: HL-60, 72 h
Method in brief: (§1)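 Exponentially growing cells were seeded at 3.5 × 10⁵ cells/ml (adherent EJ) or 1 × 10⁵ cells/ml (suspension HL-60), grown 24 h, then exposed continuously for 72 h. Drugs came from fresh DMSO stocks diluted in medium to ≤0.5% final DMSO, with eight wells per concentration. MTT (10 mg/ml PBS stock) was added for 4 h at 37 °C, formazan dissolved in 5% HCOOH/2-propanol, and read at 580 nm. IC50 was taken from a sigmoidal non-linear fit of survival as % of untreated control.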

[1] = Cytotoxicity against human […] cells after 72 hrs by MTT assay; type: functional, cell-based; method in brief: as §1
[2] = system: Strongylocentrotus purpuratus; assay: Inhibition of Strongylocentrotus purpuratus embryos cleavage at 10 uM; type: functional

Compound	IC50 (HL-60) [µM]	IC50 [1] [µM]	inhibition at 10 µM [2] [%]
CCOC(=O)C(C(C)=O)C(c1ccc(O)c(O)c1)c1c(O)c2ccccc2oc1=O (stereo not drawn)	35.1	116	
CCOC(=O)C(C(C)=O)C(c1cccc([N+](=O)[O-])c1)c1c(O)c2ccccc2oc1=O (stereo not drawn)	90.8	172	
CCOC(=O)C(C(C)=O)C(c1ccc(C(=O)O)cc1)c1c(O)c2ccccc2oc1=O (stereo not drawn)	> 200	> 200	
CCOC(=O)C(C(C)=O)C(c1ccc(O)cc1)c1c(O)c2ccccc2oc1=O (stereo not drawn)	> 200	> 200	
CCOC(=O)C(C(C)=O)C(c1ccc([N+](=O)[O-])cc1)c1c(O)c2ccccc2oc1=O (stereo not drawn)	> 200	> 200	
O=c1oc2ccccc2c(O)c1Cc1c(O)c2ccccc2oc1=O [DICUMAROL]			50
N[C@@H](Cc1ccc(N(CCCl)CCCl)cc1)C(=O)O [MELPHALAN]	11.4	22.1	

Source: ChEMBL document CHEMBL1149798, “Synthesis, computational study and cytotoxic activity of new 4-hydroxycoumarin derivatives” (Eur J Med Chem, 2008)
